Assay outcomes (PubChem BioAssay)
Only some compounds are listed: those with a hit (about 3.8% of all), similar ones and a draw of the others.
MPTP inh = mitochondrial permeability transition pore inhibitors, primary screen, biochemical, isolated mouse mitochondria, absorbance; inhibition, % at 10 µM; Ca2+ swelling absorbance, 30 min; hit rate 1.4% among 360,000; AID 602449, 2012;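 active = inhibition of 50% or more, scaled per plate between neutral and stimulator controls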
OX1R antag-1 = antagonists of human orexin 1 receptor (OX1R). OX1R-expressing cells, FRET antagonist read-out. inhibition, % at 6.6 µM. hit rate 1.8% among 330,000; in the data active = inhibition mostly above about 38%, no sharp cut-off; inactive = mostly below about 40%
Target sequence (O43613 whole entry, looked up): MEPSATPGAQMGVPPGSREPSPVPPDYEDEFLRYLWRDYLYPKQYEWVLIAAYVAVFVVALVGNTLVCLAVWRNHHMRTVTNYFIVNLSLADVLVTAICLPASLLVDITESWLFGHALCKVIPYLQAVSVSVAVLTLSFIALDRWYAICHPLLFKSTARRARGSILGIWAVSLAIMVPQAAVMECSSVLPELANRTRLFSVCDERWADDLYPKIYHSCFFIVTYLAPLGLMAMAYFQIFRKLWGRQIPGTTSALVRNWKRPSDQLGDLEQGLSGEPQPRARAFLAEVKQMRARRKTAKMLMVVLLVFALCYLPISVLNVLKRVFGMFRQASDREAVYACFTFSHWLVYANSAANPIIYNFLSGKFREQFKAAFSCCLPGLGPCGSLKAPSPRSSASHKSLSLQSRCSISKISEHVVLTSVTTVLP
CHO parental Ca = ATP-evoked calcium signal inhibitors, parental CHO, primary screen, counter-screen for OX1R antagonist project, cell-based, fluorescence, Fluo-8 calcium dye; parental CHO-K1, ATP-induced calcium, Fluo-8 fluorescence; inhibition, % at 5.6 µM; hit rate 0.63% among 330,000;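 active = inhibition above that plate's mean sample inhibition plus 3 SD, cut at about 26% in these data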
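Test system: untransfected parental CHO cell line. Compound: one dose, 5.6 µM nominal. Detection: intracellular calcium via Fluo-8 no-wash fluorescent dye. Measure: % inhibition. Benchmarks: ATP-challenged DMSO wells low, unchallenged DMSO wells high.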
OX1R antag-2 = OX1R (HCRTR1) antagonists, primary screen, fluorescence, CHO/OX1R cells, Fluo-8 calcium, orexin A; Orexin/Hypocretin receptor type 1 (Homo sapiens), O43613; Fluo-8 calcium fluorescence; AID 434989, 2010; inhibition, % at 5 µM; hit rate 0.43% among 330,000;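 active = inhibition above its plate's threshold, mean inhibition of all tested compounds on the plate plus 3 SD, cut at about 37% in these data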
GPR7 antagonist = GPR7 receptor antagonists, primary screen, cell-based, fluorescence, single concentration. hit rate 1.1% among 290,000. GPR7-expressing cells, fluorescence antagonist assay. inhibition, % at 4.4 µM. AID 1861, 2009; in the data active = inhibition above about 16%, passing the limit was not always enough;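 note: cells stimulated with the agonist NPW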
Large screens that a line does not name were inactive.

CC1CCCC(NC(=O)COC(=O)COc2cccc(F)c2)C1C (stereo not given)	none (no result: GPR7 antagonist)
O=C(Cn1cnc2cc([N+](=O)[O-])ccc2c1=O)Nc1ccc(Br)cc1	none
CCOc1ccc(NS(=O)(=O)c2cccc(C(=O)N(C)Cc3ccco3)c2)cc1	none (no result: GPR7 antagonist)
Cc1c([N+](=O)[O-])c(C/C=N/O)nn1C	none (no result: OX1R antag-1, CHO parental Ca, OX1R antag-2)
CCc1ccc(NC(=O)C2CCN(S(=O)(=O)c3ccc4c(c3)CC(C)N4C(C)=O)CC2)cc1 (stereo not given)	CHO parental Ca 36, GPR7 antagonist 21
Nc1ncncc1-c1ccc(F)cc1	none (no result: OX1R antag-1, CHO parental Ca, OX1R antag-2, GPR7 antagonist)
O=C(OCC(=O)c1ccc(Cl)s1)c1cnccn1	none
Cc1ccc(NC(=O)[C@@H]2CCCN2S(=O)(=O)c2ccc(Cl)cc2)cc1	OX1R antag-1 48 (no result: GPR7 antagonist)
CC(C)N1CCc2c(sc(NC(=O)c3ccc([N+](=O)[O-])o3)c2C(N)=O)C1	OX1R antag-1 93
C[C@H]1Cn2cnc(C(=O)Nc3ccccc3)c2C(=O)N1	none (no result: OX1R antag-1, CHO parental Ca, OX1R antag-2, GPR7 antagonist)
COc1ccccc1NC(=O)c1c[nH]c2ccccc12	none
O=C1C(Cl)=C(NCCCN2CCOCC2)C(=O)c2ccccc21	none (no result: OX1R antag-1, CHO parental Ca, OX1R antag-2, GPR7 antagonist)
O=C(N/N=C/c1cccs1)c1cc(-c2ccc(Cl)s2)[nH]n1	OX1R antag-1 59
c1ccc(-c2nc(NCc3cccnc3)c3oc4ccccc4c3n2)cc1	OX1R antag-1 68
Cc1ccc(CN(C(=O)COc2ccc(C)c(C)c2)C2CCS(=O)(=O)C2)o1 (stereo not given)	none
O=C(CSc1ccccc1)Nc1nnc(C2CC2)s1	CHO parental Ca 30
O=c1c2cc(O)c(O)cc2oc2cc(O)c(C3OC(CO)C(O)C(O)C3O)c(O)c12 (stereo not given)	none (no result: GPR7 antagonist)
OC(Cn1ccnc1)c1ccc(Cl)cc1Cl (stereo not given)	none
COc1ccc(Cl)cc1CNC[C@H]1O[C@@H](n2ccc(N)nc2=O)[C@H](O)[C@@H]1O	none (no result: OX1R antag-1, CHO parental Ca, OX1R antag-2, GPR7 antagonist)
COc1cc(OC)cc(C(=O)NNC(=O)CN2C(=O)NC(C)(c3ccccc3)C2=O)c1 (stereo not given)	none (no result: GPR7 antagonist)
CCCSc1nnc(CSc2ncccn2)n1C	none
COc1cccc(CC(NC(C)=O)C(=O)NC2CCN(C(=O)C3CCCCC3)CC2)c1OC (stereo not given)	none (no result: OX1R antag-1, CHO parental Ca, OX1R antag-2)
CCOc1ccc(NC(=O)COC(=O)C2(C)CC2(Cl)Cl)c([N+](=O)[O-])c1 (stereo not given)	none
COCCn1c(SCC(=O)N2CCCCC2)nc2c(c1=O)SC(C)C2 (stereo not given)	CHO parental Ca 100
COc1ccc(CNC(=O)c2ccc(Cn3cc(Br)cn3)o2)cc1	none
CCOC(=O)c1cc2c(=O)n3cccc(C)c3nc2n(CCOC)c1=NC(C)=O	none
CCCc1cc2c(OC(=O)CC)c(-c3ccc(C(=O)OCC)o3)c(=O)oc2cc1OC	none
OCCC1CN(Cc2ccccc2OC2CCCC2)CCN1Cc1ccsc1 (stereo not given)	GPR7 antagonist 20
CC1(c2ccccc2)NC(=O)N(CC(=O)NCC2CCCO2)C1=O (stereo not given)	none (no result: GPR7 antagonist)
CCCCn1cc(C(=O)c2cc(Br)ccc2O)cc(C#N)c1=O	OX1R antag-2 44
O=[N+]([O-])c1c(Nc2ccccn2)cc(Cl)c2nonc12	OX1R antag-1 45.0
O=C(N/N=C/c1cc2c(cc1Br)OCO2)c1cc2ccccc2o1	OX1R antag-1 76
Cc1ccc(OCc2n[nH]c(=S)n2-c2ccc(Br)cc2)cc1	none
O=C(O)CCc1ccc(-c2ccccc2)n1NC(=O)c1sc2ccccc2c1Cl	OX1R antag-1 40.7
COc1ccccc1C(NC(=O)C1CCN(CCOc2ccc(Cl)cc2Cl)CC1)c1ccccn1 (stereo not given)	none (no result: OX1R antag-1, CHO parental Ca, OX1R antag-2, GPR7 antagonist)
O=C(/C=C/c1cccc([N+](=O)[O-])c1)Nc1cccc(NC(=O)c2cccs2)c1	OX1R antag-1 70
COc1ccc2c(CN3CCCCCCC3)cc(=O)oc2c1	none (no result: OX1R antag-1, CHO parental Ca, OX1R antag-2, GPR7 antagonist)
CCS(=O)(=O)Nc1ccc2[nH]c(=O)[nH]c2c1	none
Cc1cc(N)n2nc(C)c(-c3ccccc3)c2n1	OX1R antag-1 63
COc1cccc(NS(=O)(=O)c2ccc3c(c2)CCN3C(C)=O)c1	none
CCN1C(=O)C(CC(=O)Nc2ccccc2Cl)N(NC(=O)c2cccc(F)c2)C1=S (stereo not given)	OX1R antag-1 75
Cn1cc([N+](=O)[O-])c(C(=O)Nc2cc(Oc3ccccc3)cc([N+](=O)[O-])c2)n1	none
Cc1cccn2c(=O)c3cc(C(=O)NCCN4CCOCC4)c(=N)n(Cc4ccc(F)cc4)c3nc12	OX1R antag-1 40
O=C(COc1ccc([N+](=O)[O-])cc1)N(Cc1ccccc1)Cc1ccccc1	GPR7 antagonist 31
O=C(CCN1C(=O)c2ccc([N+](=O)[O-])cc2C1=O)Nc1nccs1	OX1R antag-1 72
C=CCn1c(C)cc(C(=O)CSc2nc3ccccc3o2)c1C	CHO parental Ca 43, OX1R antag-2 41
